The subject of series [1] is breast cancer MCF-7 cells. Conditions: single agent; cited from earlier work.
In series [2] the test system is human cervical cancer HeLa cells. Particulars: cited from earlier work.
A further series relates to BT549 cells. Particulars: 48 h of treatment; cited from earlier work.
The subject of the next series is MDA-MB-231 cells. Conditions: 48 h of treatment; cited from earlier work.
The subject of series [3] is non-cancer human prostate epithelial cells. Particulars: berberine 10–100 μM; cited from earlier work.
The next series concerns pregnant rats. Conditions: high dose (500–600 times more than human dosage); cited from earlier work.
Series [4] deals with prostate cancer PC3 cells. Conditions: cited from earlier work.
Series [5] concerns MDA-MB-231 VIM RFP cells. As to the kind of experiment: CCK-8 viability assay, cancer cells. Conditions: read-out: IC50 Cancer MDA-MB-231 VIM RFP. It is filed as cell-based, human. Summed up: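 MDA-MB-231 VIM RFP cells were grown in EMEM with 10% FBS, 0.01 mg ml−1 insulin, 10 μg ml−1 blasticidin S and 1% pen/strep at 37 °C, 5% CO2. Cells were seeded at 1.5 × 10^4 cells/well and exposed to 0–100 μM test compound, alone or with a fixed 50 μM BBC, for 24, 48 or 72 h. WST-8 (CCK-8) absorbance was read at 450 nm, and IC50 was taken from concentration–viability curves.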

The next series relates to MCF-10A cells. Briefly: CCK-8 viability assay, non-cancer cells. Conditions: read-out: IC50 Non-cancer MCF-10A. In kind it is cell-based, human.
The test system of series [6] is MDA-MB-231 VIM RFP cells. Briefly: Cell cycle analysis by flow cytometry. In kind it is cell-based, human. Conditions: complex 20 μM and/or BBC 50 μM, 24 h. Summed up:
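Cells were plated at 1 × 10^6 cells/mL in 6-well plates and treated 24 h with 20 μM complex and/or 50 μM BBC. They were washed in PBS, fixed in ice-cold 70% EtOH at 4 °C for 2 h, washed again and stained with DAPI. Flow cytometry read at 450/50 nm, and G1, S and G2 fractions were gated. Triplicate; mean + std. err.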

Series [7] has as its system Caspase 3/7 in MDA-MB-231 VIM RFP cells. As to the kind of experiment: Caspase-Glo 3/7 luminescence assay. In kind it is cell-based, human. Conditions: complex 20 μM and/or BBC 50 μM, 24 h. Summed up: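 Cells were seeded at 1.5 × 10^4 cells/well and treated for 24 h with 20 μM complex and/or 50 μM BBC. Caspase-Glo 3/7 reagent was added and luminescence read. Mean ± SE, n = 3.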

For series [8], the system named is p-MLKL in MDA-MB-231 VIM RFP cells. As to the kind of experiment: Western blot analysis of p-MLKL. Conditions: complex 20 μM and/or BBC 50 μM, 24 h; relative to GAPDH. It is filed as cell-based, human. Summed up: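 Cells were plated at 1 × 10^6 cells/mL in 6-well plates and treated 24 h with 20 μM complex and/or 50 μM BBC. RIPA lysates were BCA-normalised, and equal protein was run on 10% SDS-PAGE (100 V, 2 h) and transferred to nitrocellulose (60 V, 90 min). After TBS blocking for 30 min, p-MLKL and GAPDH primaries were applied overnight at 4 °C, then Alexa Fluor Plus 488 secondary for 1 h at RT. Band densitometry was expressed relative to GAPDH.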

Read-outs that look alike come from different tables or passages of the source.

Turning to `COc1ccc2cc3[n+](cc2c1OC)CCc1cc2c(cc1-3)OCO2` [berberine], the IC50 in series [1] was 52.2 ± 1.59 µM; in the series on BT549 cells, 16.575 ± 1.219 µg/mL; in the series with MDA-MB-231 cells, 18.525 ± 6.139 µg/mL. Moreover, the “Enhancement of toxicity of berberine when combined with cisplatin” value in [2] (berberine 50 μg/mL combined with 5 μM of cisplatin) is reported as “around 54%”. Also, the Cytotoxic effect result is “significant cytotoxic effect” in [2] (dose of 50 μg/mL) and “did not show a significant cytotoxic effect” in series [3]. The Reproductive toxicity result in the series with pregnant rats was “no significant reproductive toxicity”. Further, the Cell cycle arrest result in series [4] (10 μM) is reported as “induced G0/G1 cell cycle arrest”; in series [4] (50 μM) it was “inhibited the cell cycle at G2/M phase”.
`COc1ccc2cc3[n+](cc2c1OC)CCc1cc2c(cc1-3)OCO2` [Berberine chloride (BBC), berberine chloride]: the IC50 with MDA-MB-231 VIM RFP cells [5] (Homo sapiens, MDA-MB-231, 24 h) is 48.3 ± 2.4 µM; with MDA-MB-231 VIM RFP cells [5] (Homo sapiens, MDA-MB-231, 48 h) it was 31.8 ± 2.6 µM; in the series with MDA-MB-231 VIM RFP cells [5] (Homo sapiens, MDA-MB-231, 72 h), 25.6 ± 1.9 µM; in the series with MCF-10A cells (Homo sapiens, MCF-10A, 24 h), more than 100 µM; in the series on MCF-10A cells (Homo sapiens, MCF-10A, 48 h), more than 100 µM; in the series with MCF-10A cells (Homo sapiens, MCF-10A, 72 h) it was 92.3 ± 1.4 µM. Besides, the “Fraction of cells in G2 phase” value in the series with MDA-MB-231 VIM RFP cells [6] is reported as 33.8%. Moreover, the “Caspase 3/7 activity (luminescence)” value in series [7] was “activation in caspase 3/7”. In addition, in series [8], the “p-MLKL level, western blot” value is reported as “low level of p-MLKL”.
Turning to `N.N.[Cl][Pt][Cl]` [Cisplatin], the IC50 in the series on MDA-MB-231 VIM RFP cells [5] (24 h incubation, CCK-8) is 28.1 ± 2.4 µM; in the series with MDA-MB-231 VIM RFP cells [5] (48 h incubation, CCK-8), 24.7 ± 2.6 µM; with MDA-MB-231 VIM RFP cells [5] (72 h incubation, CCK-8), 22.2 ± 1.8 µM; with MCF-10A cells (24 h incubation, CCK-8), 41.2 ± 1.9 µM; with MCF-10A cells (48 h incubation, CCK-8), 34.2 ± 2.7 µM; in series [1], 49.5 ± 1.62 µM.
